Laboratory results as given in ChEMBL document CHEMBL1148211, “Cytotoxic lissoclimide-type diterpenes from the molluscs Pleurobranchusalbiguttatus and Pleurobranchus forskalii” (J Nat Prod, 2004).

What was measured:
[1] = Cytotoxicity against human NCI60 cells; type: functional; conditions: for TGI: read-out: pTGI (converted)
[2] = Cytotoxicity against human H116 cells at 1.5 ug/mL by Valeriote soft agar disk diffusion method; type: functional
Method in brief: (§1)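 Corbett–Valeriote soft agar disk diffusion assay, with doses given per disk. Zones of inhibition around sample disks were compared between solid tumor cells (Colon38, ColonH116, LungH125) and either leukemia cells (L1210 or CEM) or normal CFU-GM cells. Zone sizes were used to score differential (solid tumor-selective) cytotoxicity.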

[3] = Cytotoxicity against human H125 cells at 1.5 ug/mL by Valeriote soft agar disk diffusion method; type: functional; method in brief: as §1
L1210 [4] = assay: Cytotoxicity against mouse L1210 cells at 1.5 ug/mL by Valeriote soft agar disk diffusion method; type: functional; method in brief: as §1
CCRF-CEM [5] = assay: Cytotoxicity against human CEM cells at 1.5 ug/mL by Valeriote soft agar disk diffusion method; type: functional; method in brief: as §1
MC-38 [6] = assay: Cytotoxicity against […] cells at 1.5 ug/mL by Valeriote soft agar disk diffusion method; type: functional; method in brief: as §1
CCRF-CEM [7] = assay: Cytotoxicity against human CEM cells at 1.5 ug/mL by Valeriote soft agar disk diffusion method
[8] = Cytotoxicity against human H116 cells at 1.5 ug/mL by Valeriote soft agar disk diffusion method
[9] = Cytotoxicity against human H125 cells at 1.5 ug/mL by Valeriote soft agar disk diffusion method
L1210 [10] = assay: Cytotoxicity against mouse L1210 cells at 1.5 ug/mL by Valeriote soft agar disk diffusion method
MC-38 [11] = assay: Cytotoxicity against […] cells at 1.5 ug/mL by Valeriote soft agar disk diffusion method
L1210 [12] = assay: Cytotoxicity against mouse L1210 cells at 63 ug/disk by Valeriote soft agar disk diffusion method; type: functional
Method in brief: (§2)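 Corbett–Valeriote soft agar disk diffusion assay. Sample is loaded onto a disk at the stated µg/disk and placed on soft agar cultures of the cells. The read-out is the size of the zone of inhibition around the disk. Zones for the solid tumour line (Colon38) are compared with those for leukaemia cells (L1210) or normal CFU-GM cells to judge differential cytotoxicity.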

MC-38 [13] = assay: Cytotoxicity against […] cells at 63 ug/disk by Valeriote soft agar disk diffusion method; type: functional; method in brief: as §2
[14] = Cytotoxicity against human CFU-GM cells at 63 ug/disk by Valeriote soft agar disk diffusion method; type: cell-based; method in brief: as §2
MC-38 [15] = assay: Cytotoxicity against […] cells at 1.8 ug/mL by Valeriote soft agar disk diffusion method; type: functional; method in brief: as §1
L1210 [16] = assay: Cytotoxicity against mouse L1210 cells at 113 ug/disk by Valeriote soft agar disk diffusion method; type: functional; method in brief: as §2
MC-38 [17] = assay: Cytotoxicity against […] cells at 113 ug/disk by Valeriote soft agar disk diffusion method; type: functional; method in brief: as §2
[18] = Cytotoxicity against human CFU-GM cells at 113 ug/disk by Valeriote soft agar disk diffusion method; type: cell-based; method in brief: as §2

Molecule C=C1[C@@H](O)C[C@H]2C(C)(C)C[C@H](Cl)C[C@]2(C)[C@H]1C[C@H](O)[C@H]1CC(=O)NC1=O [CHLOROLISSOCLIMIDE] has a GI50 [1] of 5.75 nM, an LC50 [1] of 16600 nM and a TGI [1] of 129 nM. It also gave an Activity [2] of 550 Zone units, an Activity [3] of 550 Zone units and an Activity (L1210 [4]) of 550 Zone units. For the same molecule, the Activity (CCRF-CEM [5]) was 550 Zone units, the Activity (MC-38 [6]) was 550 Zone units and the Activity (CCRF-CEM [7]) was 550 Zone units. It also gave an Activity [8] of 550 Zone units, an Activity [9] of 550 Zone units and an Activity (L1210 [10]) of 550 Zone units. The Activity (MC-38 [11]) was 550 Zone units.

Work on C=C1[C@@H](O)C[C@H]2C(C)(C)[C@@H](O)[C@H](Cl)C[C@]2(C)[C@H]1C[C@H](O)[C@H]1CC(=O)NC1=O yielded an Activity (L1210 [12]) of 500 Zone units, an Activity (MC-38 [13]) of 400 Zone units and an Activity [14] of 100 Zone units.

CC1=CC(=O)[C@H]2C(C)(C)[C@@H](Cl)[C@H](Cl)C[C@]2(C)[C@H]1C[C@H](O)[C@H]1CC(=O)NC1=O [HATERUMAIMIDE D] showed a GI50 [1] of 977 nM, an LC50 [1] of 44700 nM and a TGI [1] of 12300 nM.

With C=C1[C@@H](O)C[C@H]2C(C)(C)[C@@H](Cl)[C@H](Cl)C[C@]2(C)[C@H]1C[C@H](O)[C@H]1CC(=O)NC1=O [DICHLOROLISSOCLIMIDE] the GI50 [1] was 5.5 nM, the LC50 [1] was 20000 nM and the TGI [1] was 123 nM. The Activity [2] was 550 Zone units, the Activity [3] was 550 Zone units and the Activity (L1210 [4]) was 550 Zone units. It also gave an Activity (CCRF-CEM [5]) of 550 Zone units, an Activity (MC-38 [6]) of 550 Zone units and an Activity (MC-38 [15]) of 550 Zone units. It also gave an Activity (CCRF-CEM [7]) of 550 Zone units, an Activity [8] of 550 Zone units and an Activity [9] of 550 Zone units. The Activity (L1210 [10]) was 550 Zone units.

Work on C=C1CC(=O)[C@H]2C(C)(C)[C@@H](Cl)[C@H](Cl)C[C@]2(C)[C@H]1C[C@H](O)[C@H]1CC(=O)NC1=O yielded an Activity (L1210 [16]) of 250 Zone units, an Activity (MC-38 [17]) of 650 Zone units and an Activity [18] of 350 Zone units.
